Measurements reported in ChEMBL document CHEMBL1137651 (Antimicrob Agents Chemother, 2007).

How the values were obtained:
Type in all cases: functional
[1] = test system: Mycobacterium tuberculosis; experiment: Antimycobacterial activity against drug-resistant Mycobacterium tuberculosis H37Rv ATCC 2517-infected hollow fiber system based in vitro pharmacokinetic-pharmacodynamic tuberculosis model assessed as rate constant for maximal bacterial growth
[2] = test system: Mycobacterium tuberculosis; experiment: Antimycobacterial activity against drug-resistant Mycobacterium tuberculosis H37Rv ATCC 2517-infected hollow fiber system based in vitro pharmacokinetic-pharmacodynamic tuberculosis model assessed as concentration needed to achieve 50% effect on maximal growth rate
[3] = test system: Mycobacterium tuberculosis; experiment: Antimycobacterial activity against drug-resistant Mycobacterium tuberculosis H37Rv ATCC 2517-infected hollow fiber system based in vitro pharmacokinetic-pharmacodynamic tuberculosis model assessed as sigmoidicity constant for drug effect on microbial growth
[4] = test system: Mycobacterium tuberculosis; experiment: Antimycobacterial activity against drug-resistant Mycobacterium tuberculosis H37Rv ATCC 2517-infected hollow fiber system based in vitro pharmacokinetic-pharmacodynamic tuberculosis model assessed as rate constant for maximal bacterial kill
[5] = test system: Mycobacterium tuberculosis; experiment: Antimycobacterial activity against drug-resistant Mycobacterium tuberculosis H37Rv ATCC 2517-infected hollow fiber system based in vitro pharmacokinetic-pharmacodynamic tuberculosis model assessed as concentration needed to achieve 50% maximal killing rate
In short: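 Hollow-fibre system at 37°C under 5% CO2, preconditioned with drug for 3 days. Log-phase bacilli (10 ml of 10^6 CFU/ml) went into the peripheral compartment. […] Drug levels were checked centrally. Peripheral samples were taken daily for 7 days, washed twice in saline and plated on 7H10 agar for CFU.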

[6] = test system: Mycobacterium tuberculosis; experiment: Antimycobacterial activity against drug-resistant Mycobacterium tuberculosis H37Rv ATCC 2517-infected hollow fiber system based in vitro pharmacokinetic-pharmacodynamic tuberculosis model assessed as sigmoidicity constant for microbial killing

CO[C@H]1/C=C/O[C@@]2(C)Oc3c(C)c(O)c4c(O)c(c(/C=N/N5CCN(C)CC5)c(O)c4c3C2=O)NC(=O)/C(C)=C\C=C\[C@H](C)[C@H](O)[C@@H](C)[C@@H](O)[C@@H](C)[C@H](OC(C)=O)[C@@H]1C [RIFAMPIN]
Kgmax [1]: 6.195 ×10⁻³ log10CFU/ml/hr | C50g [2]: 2.019 mg/L | Hg [3]: 4.542 | Kkmax [4]: 29.379 ×10⁻³ log10CFU/ml/hr | C50k [5]: 22.405 mg/L | Hk [6]: 45.326
